Source: PMC7048620 (Nature microbiology, 2020)
Where two headings read alike, the source gives them in different places.

Assays:
[1] = target: FtsZ-FtsA co-filaments on supported lipid membranes (E. coli) (UniProt P0A9A6); assay: single-molecule tracking by TIRF microscopy on supported lipid bilayers
[2] = target: FtsZ-FtsA co-filaments on supported lipid membranes (E. coli) (UniProt P0A9A6); assay: TIRF microscopy of purified proteins on supported lipid bilayers
FtsZ-FtsA co-filaments [3] = target: T1, FtsZ-FtsA co-filaments (Escherichia coli, UniProt P0A9A6+P0ABH0); assay: FRAP on supported lipid membranes; conditions: mean±SD
T1 sequence (P0ABH0 1-420): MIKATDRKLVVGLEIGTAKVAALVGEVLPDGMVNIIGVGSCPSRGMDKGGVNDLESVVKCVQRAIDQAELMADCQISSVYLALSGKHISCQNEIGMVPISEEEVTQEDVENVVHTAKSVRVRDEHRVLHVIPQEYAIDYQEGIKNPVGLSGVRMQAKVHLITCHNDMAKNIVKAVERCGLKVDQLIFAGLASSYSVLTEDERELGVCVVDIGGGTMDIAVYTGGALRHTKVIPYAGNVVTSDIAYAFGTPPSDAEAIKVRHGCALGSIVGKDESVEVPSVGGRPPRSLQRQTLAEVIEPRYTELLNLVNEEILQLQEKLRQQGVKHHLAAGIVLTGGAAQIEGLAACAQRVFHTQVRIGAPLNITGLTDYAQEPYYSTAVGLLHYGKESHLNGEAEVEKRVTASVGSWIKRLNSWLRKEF
T1 sequence (P0A9A6 1-383 partner): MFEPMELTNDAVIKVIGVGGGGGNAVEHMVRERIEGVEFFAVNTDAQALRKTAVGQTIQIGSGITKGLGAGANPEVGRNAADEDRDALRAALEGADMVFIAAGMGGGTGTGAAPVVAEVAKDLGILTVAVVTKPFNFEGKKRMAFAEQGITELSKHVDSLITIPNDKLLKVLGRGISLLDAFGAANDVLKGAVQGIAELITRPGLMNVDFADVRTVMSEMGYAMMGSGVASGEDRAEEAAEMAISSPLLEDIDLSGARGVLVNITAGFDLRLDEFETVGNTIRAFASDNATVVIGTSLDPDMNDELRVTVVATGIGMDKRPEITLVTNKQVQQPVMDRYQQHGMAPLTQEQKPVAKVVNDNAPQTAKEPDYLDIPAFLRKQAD
Summary of the method: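 Treadmilling patterns were formed on supported lipid membranes with 0.2 mol-% tris-Ni-NTA or 1 mol-% mono-Ni-NTA, using FtsA (0.45-0.6 μM) and FtsZ (1.5-1.8 μM) in 50 mM Tris-HCl pH 7.4, 150 mM KCl, 5 mM MgCl2 with 4 mM ATP/4 mM GTP. His-tagged FtsN cytoplasmic peptide went onto tris-Ni-NTA membranes. A ~15 μm x 15 μm area was bleached and imaged at 2 s/frame; a mono-exponential fit gave the half-time.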

FtsZ-FtsA co-filaments [4] = target: T1, FtsZ-FtsA co-filaments; assay: Single molecule diffusion and confinement time analysis on supported bilayers; conditions: Cy5-labelled single molecules in presence of Alexa488-FtsZ pattern, Gaussian fit
Summary of the method: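 FtsA (0.45-0.6 μM) and FtsZ (1.5-1.8 μM) with 4 mM ATP/GTP formed steady-state patterns on supported membranes. Unlabelled His-tagged FtsN cytoplasmic peptide (1 μM) was added from solution with 10-20 pM Cy5-labelled peptide (wild-type or variant). TIRF tracking ran at 10 Hz. Diffusion-coefficient density distributions were fitted with a Gaussian (FtsZ, FtsA) or a double Gaussian (FtsN).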

[5] = Sedimentation velocity analytical ultracentrifugation; type: physicochemical, Escherichia coli
Summary of the method: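 Full-length FtsN was loaded at 9-20 μM and read by Rayleigh interference and 280 nm absorbance. Alexa488-FtsA was loaded at 4 μM and read at 495 nm. c(s) distributions came from least-squares boundary modelling.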

FtsA [6] = target: T2, FtsA (E. coli, UniProt P0ABH0 1-420); assay: TIRF microscopy of purified proteins on supported lipid bilayers
T2 sequence: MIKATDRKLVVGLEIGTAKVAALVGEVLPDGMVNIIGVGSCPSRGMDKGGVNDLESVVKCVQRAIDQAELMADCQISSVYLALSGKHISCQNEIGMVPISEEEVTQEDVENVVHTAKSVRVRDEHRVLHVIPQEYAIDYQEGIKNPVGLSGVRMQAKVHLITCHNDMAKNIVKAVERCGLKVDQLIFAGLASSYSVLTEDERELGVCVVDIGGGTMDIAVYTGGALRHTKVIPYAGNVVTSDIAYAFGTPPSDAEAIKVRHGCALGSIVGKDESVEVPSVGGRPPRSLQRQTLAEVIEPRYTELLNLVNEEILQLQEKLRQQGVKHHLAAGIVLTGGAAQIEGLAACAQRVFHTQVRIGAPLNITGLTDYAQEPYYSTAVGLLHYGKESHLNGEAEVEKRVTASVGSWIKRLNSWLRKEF

[7] = target: the molecule itself; assay: single-molecule tracking by TIRF microscopy on supported lipid bilayers
FtsA [8] = target: T2, FtsA; assay: MST
FtsA [9] = target: T2, FtsA; assay: MST; remark: listed apart in the source
FtsA [10] = target: T3, FtsA (Escherichia coli, UniProt P0ABH0); type: binding; conditions: MST
T3 sequence (P0ABH0 1-420): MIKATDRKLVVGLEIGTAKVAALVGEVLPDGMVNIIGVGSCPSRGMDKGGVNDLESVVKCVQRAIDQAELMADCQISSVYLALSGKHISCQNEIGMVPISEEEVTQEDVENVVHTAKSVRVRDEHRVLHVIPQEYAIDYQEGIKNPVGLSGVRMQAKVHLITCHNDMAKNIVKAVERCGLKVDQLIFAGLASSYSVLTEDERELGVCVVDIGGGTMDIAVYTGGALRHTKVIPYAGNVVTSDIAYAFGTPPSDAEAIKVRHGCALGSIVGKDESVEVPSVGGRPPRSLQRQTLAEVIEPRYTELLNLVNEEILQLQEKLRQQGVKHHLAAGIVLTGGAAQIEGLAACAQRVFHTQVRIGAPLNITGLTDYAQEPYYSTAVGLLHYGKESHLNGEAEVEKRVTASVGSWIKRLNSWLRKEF

“FtsN_(cyto)His, cytoplasmic peptide of FtsN” gave a confinement time [1] of 0.41 s, a frequency of confinement events relative to FtsN (cyto-DDEE)His [1] of 3 fold and a colocalization efficiency with FtsZ (Pearson correlation coefficient) [2] of 0.62.

In the case of `CCCCCCCC/C=C\CCCCCCCC(=O)OC[C@H](COP(=O)(O)OCCNS(=O)(=O)c1ccc(-c2c3ccc(=[N+](CC)CC)cc-3oc3cc(N(CC)CC)ccc23)c(S(=O)(=O)[O-])c1)OC(=O)CCCCCCC/C=C\CCCCCCCC` [rhodamine-PE, 1,2-dioleoyl-sn-glycero-3-phosphoethanolamine-N-(lissaminerhodamine B sulfonyl)], the “half-time of fluorescence recovery Ƭ0.5, + FtsA/Z” value (FtsZ-FtsA co-filaments [3]; after FtsA and FtsZ added) is reported as 17.7 ± 0.2 s and the “half-time of fluorescence recovery Ƭ0.5, alone” value (FtsZ-FtsA co-filaments [3]; without FtsA and FtsZ) is reported as 12.8 ± 3.4 s.

With “FtsZ: E. coli tubulin-related GTPase FtsZ (UP P0A9A6), purified, fluorescently labelled” the “diffusion coefficient (Dcoef) of single trajectories” value (FtsZ-FtsA co-filaments [4]) was “below 1x10^-4 μm^2/s”.

For “FtsA: E. coli FtsA (UP P0ABH0), membrane anchor of FtsZ, purified”, the “sedimentation coefficient, main peak” value ([5]; AlexaFluor488-FtsA in the absence of FtsN, n=2) was ~ 2 S and the “diffusion coefficient (Dcoef) of single trajectories” value (FtsZ-FtsA co-filaments [4]) was 0.0016 ± 0.0003 μm^2/s.

B1: FtsZ (natural protein)
chain: MFEPMELTNDAVIKVIGVGGGGGNAVEHMVRERIEGVEFFAVNTDAQALRKTAVGQTIQIGSGITKGLGAGANPEVGRNAADEDRDALRAALEGADMVFIAAGMGGGTGTGAAPVVAEVAKDLGILTVAVVTKPFNFEGKKRMAFAEQGITELSKHVDSLITIPNDKLLKVLGRGISLLDAFGAANDVLKGAVQGIAELITRPGLMNVDFADVRTVMSEMGYAMMGSGVASGEDRAEEAAEMAISSPLLEDIDLSGARGVLVNITAGFDLRLDEFETVGNTIRAFASDNATVVIGTSLDPDMNDELRVTVVATGIGMDKRPEITLVTNKQVQQPVMDRYQQHGMAPLTQEQKPVAKVVNDNAPQTAKEPDYLDIPAFLRKQAD
B1: binds (FtsA [6]); binds [7].

B2: Full-length FtsN (His6) (natural protein)
chain: MAQRDYVRRSQPAPSRRKKSTSRKKQRNLPAVSPAMVAIAAAVLVTFIGGLYFITHHKKEESETLQSQKVTGNGLPPKPEERWRYIKELESRQPGVRAPTEPSAGGEVKTPEQLTPEQRQLLEQMQADMRQQPTQLVEVPWNEQTPEQRQQTLQRQRQAQQLAEQQRLAQQSRTTEQSWQQQTRTSQAAPVQAQPRQSKPASSQQPYQDLLQTPAHTTAQSKPQQAAPVARAADAPKPTAEKKDERRWMVQCGSFRGAEQAETVRAQLAFEGFDSKITTNNGWNRVVIGPVKGKENADSTLNRLKMAGHTNCIRLAAGG
With B2 the Kd (FtsA [8]) was 250 ± 51 nM, the “sedimentation coefficient, second main peak” value ([5]; 16 μM in 3.72 mM DDM, Raleigh interference, n=3, compatible with dimers) was 5.2 ± 0.1 S and the “sedimentation coefficient, first main peak” value ([5]; 16 μM in 3.72 mM DDM, Raleigh interference, n=3, compatible with monomers) was 4.1 ± 0.1 S. For the same molecule, the Kd (FtsA [9]) was 734 ± 23 nM, the “interaction with FtsA at high salt” value (FtsA [10]; 300 mM KCl) was “significantly weaker” and the “interaction with FtsA in solution” value (FtsA [10]; Alexa647-FtsA titrated with peptide or protein, n=3) was “Binding was observed”.
